Compound activity: PubChem BioAssay, several laboratories
Rows were chosen to be rich in hits. Some 1.1% of all compounds tested hit in one or more screens of this group.
TNAP inh hi DEA: TNAP (human) inhibition, high acceptor | purified TNAP, CDP-star luminescence, 1 M DEA | inhibition, % at 20 µM | hit rate 0.03% among 200,000;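 active = over 50% inhibition of tissue-nonspecific alkaline phosphatase at 20 µM in the single-dose screen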
TNAP act hi DEA: TNAP (human) activation, high acceptor | AID 1136 | 200,000 tested, under 10 active | P05186 | purified TNAP, CDP-star luminescence, 1 M DEA, 30 min; hits give high values; 0 = EDTA background, 1 = DMSO-only activity | activation factor at 20 µM;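 active = activation factor at least 2 at 20 µM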
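system = human TNAP | amount = enzyme diluted 1/800 final | reagent = 100 µM CDP-star substrate | signal = luminescent substrate turnover signal | dosing = one dose, 20 µM | benchmarks = EDTA negative control, DMSO positive control | measure = activation factor | timing = 30 min reaction, room temperature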
S1P3 antag: blocks the human S1P3 receptor. Q99500. CHO S1P3 NFAT-BLA reporter, FRET fluorescence, antagonist mode. inhibition, % at 4.98 µM. hit rate 0.27% among 170,000;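 active = inhibition above the plate cutoff, the mean inhibition of test wells on that plate plus 3 SD, cut at about 28% in these data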;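 note: cells challenged with S1P at its EC80 of 0.8 µM; blue over green emission ratio from cleaved BLA substrate after 4 h stimulation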
Target sequence (Q99500 whole entry, looked up): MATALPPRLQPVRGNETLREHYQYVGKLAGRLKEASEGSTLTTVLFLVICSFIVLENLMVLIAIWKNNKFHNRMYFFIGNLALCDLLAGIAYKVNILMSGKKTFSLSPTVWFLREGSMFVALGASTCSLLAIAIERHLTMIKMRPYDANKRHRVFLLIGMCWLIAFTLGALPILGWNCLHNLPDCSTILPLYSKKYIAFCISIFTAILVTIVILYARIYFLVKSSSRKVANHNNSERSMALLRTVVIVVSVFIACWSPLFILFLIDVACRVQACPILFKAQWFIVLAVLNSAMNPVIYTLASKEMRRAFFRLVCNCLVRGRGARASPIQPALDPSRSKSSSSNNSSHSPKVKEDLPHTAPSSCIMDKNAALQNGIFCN
S1P4 antagonist: antagonists of human S1P4 receptor; O95977; S1P4-expressing cells, antagonist mode, reporter read-out; inhibition, % at 4.98 µM; hit rate 0.26% among 220,000; AID 1510; in the data active = inhibition above about 29%
TNAP inh no acc: TNAP (human) inhibition, acceptor-free conditions; P05186; purified TNAP, CDP-star luminescence, 30 min; inhibition, % at 20 µM; hit rate 0.26% among 200,000; AID 1012;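 active = tissue-nonspecific alkaline phosphatase inhibition above about 50% at 20 µM in the single-dose screen, limit read from the data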
S1P4 ag: human S1P4 receptor agonism | hit rate 0.35% among 220,000 | S1P4-expressing cell line, agonist reporter assay | AID 1509 | O95977 | activation, % at 4.98 µM; in the data active = activation above about 11%
S1P4 agonist cf: human S1P4 agonism, confirmation | activation, % at 4.98 µM | S1P4 agonist cell-based reporter assay | hit rate 7% among 740 | shares compounds with S1P4 ag; in the data active = activation above about 12%
S1P1 ag: human S1P1 agonism as S1P4 agonist counter-screen | AID 1563 | shares compounds with S1P4 ag | S1P1 agonist cell-based assay, activation | activation, % at 4.98 µM | hit rate 4% among 740; in the data active = activation above about 21%
Target sequence (P21453 whole entry, looked up): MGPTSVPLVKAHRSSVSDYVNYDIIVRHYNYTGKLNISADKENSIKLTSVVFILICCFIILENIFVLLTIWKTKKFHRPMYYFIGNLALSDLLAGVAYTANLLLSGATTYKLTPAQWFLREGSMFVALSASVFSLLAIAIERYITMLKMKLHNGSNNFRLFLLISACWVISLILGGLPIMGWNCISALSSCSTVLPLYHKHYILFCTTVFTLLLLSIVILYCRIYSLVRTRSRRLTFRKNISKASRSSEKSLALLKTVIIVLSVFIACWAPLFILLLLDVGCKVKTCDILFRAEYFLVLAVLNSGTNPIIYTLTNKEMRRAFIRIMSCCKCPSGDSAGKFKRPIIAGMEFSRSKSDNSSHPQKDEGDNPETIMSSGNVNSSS
S1P4 antag conf: human S1P4 antagonism, confirmation. AID 1524. hit rate 71% among 520. S1P4-expressing cell line, antagonist mode, reporter read-out. shares compounds with S1P4 antagonist. inhibition, % at 4.98 µM; in the data active = inhibition above about 30%
S1P1 antag: human S1P1 antagonism as S1P4 antagonist counter-screen | AID 1564 | shares compounds with S1P4 antagonist | hit rate 37% among 520 | cell-based S1P1 antagonist counterscreen, inhibition | inhibition, % at 4.98 µM; in the data active = inhibition above about 40%;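 note: receptor stimulated with S1P near its EC80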
Large screens that a line does not name were inactive (follow-up assays come after a bar, where shown).

Cc1ccc(Cn2ncc(Cl)c(Cl)c2=O)cc1	none
C/C(CC(=O)Nc1ccc(Br)cc1)=N\NC(=O)Cc1csc(N)n1	S1P4 ag 101.4 (no result: TNAP inh hi DEA, TNAP act hi DEA, TNAP inh no acc) | S1P4 agonist cf inactive | S1P1 ag inactive
Cc1cc(C)cc(NC(=O)CSc2ccc(-c3cccs3)nn2)c1	none
C=CCc1c(O)c(CC)cc2c(C)cc(=O)oc12	S1P4 ag 27.7 (no result: TNAP inh hi DEA, TNAP act hi DEA, TNAP inh no acc) | S1P4 agonist cf inactive | S1P1 ag inactive
Cc1ccsc1/C=N/n1c(C2CCCCC2)n[nH]c1=S	none
O=C(COc1ccc2ccccc2c1)NNC(=O)Cc1ccccc1	S1P4 ag 13.0 | S1P4 agonist cf inactive | S1P1 ag inactive
O=C(NC(Cc1ccccc1)C(=O)O)/C(=C/c1ccccc1)NC(=O)c1ccccc1 (configuration not stated)	S1P4 antagonist 45.0 | S1P4 antag conf inactive | S1P1 antag inactive
O=c1c(Cl)c(Cl)cnn1Cc1ccccc1Cl	S1P4 antagonist 46.2 | S1P4 antag conf 115.3 | S1P1 antag 58.0
CC(C)OCCCn1c(=NC(=O)c2cccs2)c(C#N)cc2c(=O)n3ccccc3nc21	S1P4 ag 18.6 (no result: TNAP inh hi DEA, TNAP act hi DEA, TNAP inh no acc) | S1P4 agonist cf inactive | S1P1 ag inactive
FC(F)(F)c1cnc(Oc2ccc(-c3nnco3)cc2)c(Cl)c1	none
O=C(OCn1ncc(Br)c(Br)c1=O)c1ccccc1Cl	S1P4 antagonist 48.4 (no result: S1P3 antag) | S1P4 antag conf 114.6 | S1P1 antag inactive
N=c1n(CCN2CCCC2)c2ccccc2n1CC(O)c1ccc(Cl)c(Cl)c1 (configuration not stated)	S1P4 antagonist 38.1, S1P4 ag 55.0 | S1P4 agonist cf inactive | S1P1 ag inactive | S1P4 antag conf 71.2 | S1P1 antag 59.8
O=c1c(Cl)c(Cl)cnn1Cc1nnc(-c2ccc(Cl)cc2)o1	S1P4 antagonist 36.7 | S1P4 antag conf 68.1 | S1P1 antag inactive
CC1CCCN(S(=O)(=O)c2ccc(S(=O)(=O)NC(C)c3cccs3)cc2)C1 (configuration not stated)	none (no result: S1P3 antag)
O=C(OCn1ncc(Br)c(Br)c1=O)c1ccc(F)cc1	S1P4 antagonist 77.8 (no result: S1P3 antag) | S1P4 antag conf 117.2 | S1P1 antag 47.0
COc1ccc(-c2noc(CSc3nc4sc(C)c(C)c4c(=O)n3-c3ccccc3)n2)cc1	S1P4 ag 21.1 | S1P4 agonist cf inactive | S1P1 ag inactive
CC1CC(C)(C)N(C(=O)CSc2ccc(-c3ccc(F)cc3)nn2)c2ccccc21 (configuration not stated)	none (no result: S1P3 antag)
N#CCCN(C(=O)COc1ccc(C#N)cc1)c1ccc(F)cc1	none
COc1ccc2cc(-c3[nH]ncc3CN3C[C@@H]4CCC[C@H]3C4)ccc2c1	none
O=C(CSc1ccc(-c2cccs2)nn1)Nc1ccccc1	S1P4 ag 34.6 | S1P4 agonist cf inactive | S1P1 ag inactive
COc1cccc(C2=NOC(C(=O)N3CCN(C(=O)c4ccco4)CC3)C2)c1 (configuration not stated)	S1P4 ag 37.2 | S1P4 agonist cf inactive | S1P1 ag inactive
CCc1ccc(/C(C)=N/NC(=O)c2ccccn2)cc1	S1P4 ag 12.0 | S1P4 agonist cf inactive | S1P1 ag inactive
CCC(C)(C)n1nnnc1C(c1cccnc1)N1CCN(c2cccc(C(F)(F)F)c2)CC1 (configuration not stated)	S1P4 ag 15.1 (no result: S1P3 antag) | S1P4 agonist cf inactive | S1P1 ag inactive
CC(=O)N=c1c(C#N)cc2c(=O)n3ccccc3nc2n1CCCOC(C)C	S1P4 ag 15.9 (no result: TNAP inh hi DEA, TNAP act hi DEA, TNAP inh no acc) | S1P4 agonist cf inactive | S1P1 ag inactive
c1cnc(Oc2ccc(-c3nnco3)cc2)cn1	S1P4 antagonist 36.9 | S1P4 antag conf inactive | S1P1 antag inactive
N=c1n(CCN2CCOCC2)c2ccccc2n1CC(=O)c1ccc(Cl)c(Cl)c1	none
O=c1c(Cl)c(Cl)cnn1-c1ccccc1	S1P4 antagonist 101.1 | S1P4 antag conf 122.3 | S1P1 antag 72.0
CCN(CC)Cc1c(O)c(Cl)cc2c(C)cc(=O)oc12	none
O=C(O)CCC(=O)Nc1nnc(C(F)(F)F)s1	none
CN(c1cnn(-c2ccccc2)c(=O)c1Cl)n1cccc1	none (no result: TNAP inh hi DEA, TNAP act hi DEA, TNAP inh no acc)
O=C(NCc1cccnc1)c1ccc(-c2ccc(Cl)cc2)o1	none
Cc1ccc(SCCC(=O)N2CCOCC2)cc1	S1P4 antagonist 29.0 | S1P4 antag conf inactive | S1P1 antag inactive
Cc1ccc(/C=N/n2c(C3CCCCC3)n[nH]c2=S)s1	S1P4 ag 21.0 | S1P4 agonist cf inactive | S1P1 ag inactive
C=CCOC(=O)C1=C(C)N=C2SCCC(=O)N2C1c1ccc(OC(=O)c2ccco2)cc1 (configuration not stated)	S1P4 antagonist 37.7 (no result: S1P3 antag) | S1P4 antag conf 58.6 | S1P1 antag 52.3
Cc1nnc(N/N=C/c2c(Cl)cccc2Cl)n1N	S1P4 antagonist 30.2 | S1P4 antag conf inactive | S1P1 antag inactive
CS/C(=C/[N+](=O)[O-])Nc1cccc2c1C(C)CC2(C)C (configuration not stated)	none
CCC(NC(=O)Nc1nnc(C(F)(F)F)s1)(C(F)(F)F)C(F)(F)F	S1P4 antagonist 37.7 (no result: S1P3 antag) | S1P4 antag conf 51.2 | S1P1 antag inactive
O=C(OCc1cnc(Cl)s1)c1ccccc1Cl	none (no result: S1P3 antag)
COc1ccccc1NC(=O)Nc1cc(F)ccc1F	none
CCn1ncc(Br)c1C(=O)Nc1ccc(C(=O)OC(C)C)cc1	none (no result: S1P3 antag)
CCCC(=O)OCCNc1cc(Sc2nc3ccccc3[nH]2)c2nonc2c1[N+](=O)[O-]	S1P4 antagonist 51.5 | S1P4 antag conf 106.1 | S1P1 antag inactive
Cc1ccc(Nc2cc(C)c3ccc(O)cc3n2)cc1C	S1P4 antagonist 74.6, S1P4 ag 11.2 (no result: TNAP inh hi DEA, TNAP act hi DEA, TNAP inh no acc) | S1P4 agonist cf inactive | S1P1 ag inactive | S1P4 antag conf 80.3 | S1P1 antag inactive
O=C(NCc1cccnc1)/C(=C\c1ccc(-c2ccc(Cl)c(Cl)c2)o1)S(=O)(=O)c1ccccc1	S1P4 antagonist 57.9 | S1P4 antag conf 108.0 | S1P1 antag 48.4
C/C(CC(=O)Nc1ccc(F)cc1)=N\NC(=O)Cc1csc(N)n1	none
O=c1ccsn1Cc1ccccc1	S1P4 antagonist 33.2 | S1P4 antag conf 36.5 | S1P1 antag inactive
O=C(CCCn1c(=S)[nH]c2ccccc2c1=O)NCCSCc1ccccc1	none
CCCCSc1cc(=O)[nH]c(N)n1	none (no result: TNAP inh hi DEA, TNAP act hi DEA, TNAP inh no acc)
CCOCCCn1c(=NC(C)=O)c(C#N)cc2c(=O)n3cccc(C)c3nc21	S1P4 ag 12.1 (no result: TNAP inh hi DEA, TNAP act hi DEA, TNAP inh no acc) | S1P4 agonist cf inactive | S1P1 ag 28.3
